Source: publication PMC2718708 (Bioorganic & medicinal chemistry, 2008)
“Also recorded” adds a separate entry of the source. Where a SMILES comes first, the peptide text is derived from it. [ ]: non-standard residue; d: D form. Nle = CCCC[C@H](N)C(=O)O

Assays:
p53 in U2OS cells = assay type: cell-based, human; conditions: U2OS co-transfected with p53 and Hdm2; 8 h; 50 µM ALLN or 3–15 µM 5
[1] = tested on: p53 and Hdm2 in RPE cells; experiment: Cellular p53 and Hdm2 levels in RPE cells by immunoblotting; conditions: for effect on cellular p53 and Hdm2 levels: 1–10 µM, immunoblotting; for effect on cellular p53 and Hdm2 levels / concentration exhibiting greatest increase in p53 and Hdm2: 8 h; for concentration exhibiting greatest increase in p53 and Hdm2: similar to 50 µM ALLN
Hdm2 [2] = molecular target: T1, Hdm2 (Homo sapiens, UniProt Q00987); experiment: Hdm2 electrochemiluminescence assay; assay type: biochemical; conditions: for activity in Hdm2 assay: isolated from Hdm2-inhibitory fractions
T1 sequence (Q00987 whole entry): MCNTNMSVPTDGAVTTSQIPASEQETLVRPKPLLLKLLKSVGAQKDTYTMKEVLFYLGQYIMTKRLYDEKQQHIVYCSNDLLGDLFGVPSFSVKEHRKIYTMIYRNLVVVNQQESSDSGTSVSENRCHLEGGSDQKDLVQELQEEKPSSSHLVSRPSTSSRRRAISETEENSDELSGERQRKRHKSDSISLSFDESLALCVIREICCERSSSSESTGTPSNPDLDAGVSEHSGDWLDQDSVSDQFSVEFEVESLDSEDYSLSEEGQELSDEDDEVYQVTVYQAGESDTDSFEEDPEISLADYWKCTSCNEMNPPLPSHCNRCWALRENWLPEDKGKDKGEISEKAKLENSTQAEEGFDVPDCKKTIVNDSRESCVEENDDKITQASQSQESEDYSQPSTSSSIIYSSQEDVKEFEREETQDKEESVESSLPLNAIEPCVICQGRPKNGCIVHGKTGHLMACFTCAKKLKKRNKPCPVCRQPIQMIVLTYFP

[3] = Stability of the compound observed while conducting experiments; assay type: physicochemical
[4] = tested on: Hdm2 in p53^−/−mdm2^−/− mouse embryo fibroblasts; assay type: cell-based; conditions: 10 µM, 8 h; Hdm2 under p53-independent CMV promoter
[5] = tested on: U2OS-pG13 cells (p53-responsive luciferase reporter); experiment: p53-responsive luciferase reporter assay in U2OS-pG13 cells; assay type: cell-based, human; conditions: 1–10 µM, 22 h
Method in brief: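 U2OS-pG13 cells carry endogenous wild-type p53 and a stably expressed p53-responsive luciferase reporter (pG13). They were incubated for 22 h with test compound at 1–10 µM, with adriamycin at 1 µg/ml as reference. Cells were lysed in reporter lysis buffer and spun at 14,000 g for 20 min. Supernatant luciferase was read as RLU. Values are mean and standard deviation of three independent experiments.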

[6] = tested on: HCT116-p53^+ and HCT116-p53^− cells; experiment: Killing of HCT116-p53+ compared to HCT116-p53- cells; assay type: cell-based, human; conditions: HCT116-p53+ vs HCT116-p53−; data not shown
RPE-E1A cells = experiment: Cell death by trypan blue exclusion, RPE-E1A cells; assay type: cell-based, human; conditions: 3–25 µM, 17 h
A9 cells = experiment: Cell death by trypan blue exclusion, p53-deficient MEFs; assay type: cell-based, mouse; conditions: 5–20 µM, 20 h
C8 cells [7] = experiment: PARP cleavage by immunoblotting, C8 cells; assay type: cell-based, mouse; conditions: 5–20 µM, 14 h
RPE cells = experiment: Cell death by trypan blue exclusion, parental RPE cells; assay type: cell-based, human; conditions: 3–25 µM, 17 h
C8 cells [8] = experiment: Cell death by trypan blue exclusion, wild-type p53 MEFs; assay type: cell-based, mouse; conditions: 5–20 µM, 20 h
[9] = tested on: p53 in HCT116 colon carcinoma cells; experiment: ALLN-induced ubiquitylated p53 in HCT116 cells expressing wild-type p53; assay type: cell-based, human; conditions: treatment with both 5 and ALLN; data not shown
Hdm2 [10] = molecular target: T1, Hdm2; conditions: cited from earlier work

**Q.** For `CCCC[C@@H](C=O)NC(=O)[C@H](CC(C)C)NC(=O)[C@H](CC(C)C)NC(C)=O` [ALLN, N-acetyl-leucyl-leucyl-norleucinal, reference compound] (Ac-Leu-Leu-[Nle]-aldehyde), which “effect on p53 degradation / p53 level” value (p53 in U2OS cells) is on record?
**A.** accumulation of p53

**Q.** And the “ubiquitylated forms of p53” value (p53 in U2OS cells)?
**A.** higher molecular weight forms of the protein indicative of ubiquitylation

**Q.** With `COc1cc(CCN(C)C)c2c(c1O)SSSSS2` [Compound 1, Isolissoclinotoxin B] as the molecule, how does the “effect on p53 levels” value ([1]; RPE cells, at 1 µM) read?
**A.** did not increase p53 levels

**Q.** What about the “toxicity to RPE cells” value ([1]; at 10 µM) of the same molecule?
**A.** toxic

**Q.** Which results are given for `COc1cc(CCN)c2c(c1OC)SSSSS2` [Compound 2, varacin]?
**A.** effect on cellular p53 and Hdm2 levels ([1]; RPE cells): no discernable cellular effects; activity in Hdm2 assay (Hdm2 [2]): very little activity

**Q.** For `COc1c(C)c(CCN(C)C)c2c(c1OC)SSSSS2` [Compound 3, N,N-dimethyl-5-methylvaracin], which “effect on cellular p53 and Hdm2 levels” value ([1]; RPE cells) is on record?
**A.** no discernable cellular effects

**Q.** And the “activity in Hdm2 assay” value (Hdm2 [2])?
**A.** very little activity

**Q.** With `CSC1=C(CCN)c2nc3ccccc3c3ccnc(c23)C1=O` [Compound 4, Diplamine B] as the molecule, how does the “effect on cellular p53 and Hdm2 levels” value ([1]; RPE cells) read?
**A.** increased p53 and Hdm2 in cells in a dose-dependent manner

**Q.** And the “concentration exhibiting greatest increase in p53 and Hdm2” value ([1]; RPE cells)?
**A.** 10 µM

**Q.** What about the “stability” value [3] of the same molecule?
**A.** fairly unstable and degraded over time

**Q.** What about the “effect on cellular Hdm2” value [4] of the same molecule?
**A.** increased Hdm2; also recorded: stabilized Hdm2 in MEFs

**Q.** With `NCCc1c2c(c3nccc4c3c1Nc1ccccc1-4)OCS2` [Compound 5, Lissoclinidine B] as the molecule, how does the “effect on p53 degradation / p53 level” value (p53 in U2OS cells) read?
**A.** blocked p53 degradation in a dose-dependent manner; also recorded: inhibits Hdm2-mediated p53 degradation

**Q.** What about the “ubiquitylated forms of p53” value (p53 in U2OS cells) of the same molecule?
**A.** absent

**Q.** And the “luciferase activity (p53-dependent transactivation)” value [5]?
**A.** dose-dependent increase in luciferase activity; also recorded: activates p53 transcription

**Q.** And the p53-dependent killing [6]?
**A.** p53-dependent killing

**Q.** What about the “effect on cellular p53 and Hdm2 levels” value ([1]; RPE cells) of the same molecule?
**A.** increased p53 and Hdm2 in cells in a dose-dependent manner

**Q.** What about the “concentration exhibiting greatest increase in p53 and Hdm2” value ([1]; RPE cells) of the same molecule?
**A.** 10 µM

**Q.** What about the cell death (RPE-E1A cells) of the same molecule?
**A.** clear dose-dependent increase in cell death; also recorded: selectively kills transformed cells

**Q.** What about the cell death (A9 cells) of the same molecule?
**A.** relatively resistant

**Q.** What about the “PARP cleavage (apoptosis)” value (C8 cells [7]) of the same molecule?
**A.** cleavage of the poly (ADP-ribose) polymerase (PARP) was observed; also recorded: induces apoptosis in C8 cells

**Q.** And the cell death (RPE cells)?
**A.** no effect

**Q.** And the IC50 (Hdm2 [2])?
**A.** 98.1 ± 6 µM

**Q.** What about the cell death (C8 cells [8]) of the same molecule?
**A.** marked increase in cell death; also recorded: selectively kills cells expressing wild-type p53

**Q.** And the “effect on cellular Hdm2” value [4]?
**A.** increased Hdm2; also recorded: stabilized Hdm2 in MEFs

**Q.** And the “effect on ALLN-induced ubiquitylated p53” value [9]?
**A.** prevented the accumulation of ALLN-induced ubiquitylated p53

**Q.** Which “inhibition of auto-ubiquitylation of Hdm2” value (Hdm2 [10]) does the source give for `c1ccc2c3ccn4cc5c(cc4c-3nc2c1)CCCC5` [sempervirine] here?
**A.** inhibits auto-ubiquitylation of Hdm2
